Results from ChEMBL document CHEMBL5705905, “Pharmacological targeting of kinases MST1 and MST2 augments tissue repair and regeneration” (Sci Transl Med, 2016).
Activity calls are given as the source filed them. No cut-off for these calls is given here.

Key:
[1] = target: LIM domain kinase 1 (Homo sapiens) (UniProt P53667); assay: Inhibition of LIMK1 (unknown origin) assessed as remaining activity at 1 uM by Kinome scan method relative to control
[2] = test system: Mus musculus; assay: Protection against human hepatocyte transplanted FRG mouse assessed as increase in the ratio of BrdU+/FAH+ cells at 1 mg/kg, ip administrated once a daily for 28 days by H&E staining based immunohistochemical analysis; assay type: functional, organism-based; conditions: Liver, time 28.0 day
[3] = target: Dual serine/threonine and tyrosine protein kinase (Homo sapiens) (UniProt Q6XUX3); assay: Inhibition of RIPK5 (unknown origin) assessed as remaining activity at 1 uM by Kinome scan method relative to control
[4] = target: Cyclin-dependent kinase-like 1 (Homo sapiens) (UniProt Q00532); assay: Inhibition of CDKL1 (unknown origin) assessed as remaining activity at 1 uM by Kinome scan method relative to control
Sequence of Cyclin-dependent kinase-like 1 (Homo sapiens) (Q00532 whole entry): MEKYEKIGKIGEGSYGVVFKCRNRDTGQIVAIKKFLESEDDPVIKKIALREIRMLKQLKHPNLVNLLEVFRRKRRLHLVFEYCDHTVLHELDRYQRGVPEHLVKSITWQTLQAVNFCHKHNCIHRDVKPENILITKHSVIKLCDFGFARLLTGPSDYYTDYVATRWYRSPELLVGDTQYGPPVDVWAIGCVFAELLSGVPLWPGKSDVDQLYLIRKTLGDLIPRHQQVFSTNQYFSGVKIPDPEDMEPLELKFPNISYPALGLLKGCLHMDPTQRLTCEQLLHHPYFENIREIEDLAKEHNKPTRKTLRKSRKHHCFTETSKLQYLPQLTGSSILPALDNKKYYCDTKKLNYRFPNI
Summary of the method: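 Active-site-dependent competition-binding profiling (KINOMEscan) at 1 μM against a 468-kinase panel; compound supplied from a 10 mM DMSO stock. Read-out is ctrl% = (test signal − positive control signal)/(negative control signal − positive control signal) × 100. DMSO is the negative control (100%) and a control compound the positive control (0%). Lower ctrl% means tighter binding.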

[5] = test system: Mus musculus; assay: Protection against CCl4-induced mouse assessed as low level in collagen deposition at 1 mg/kg, ip administration daily for 10 days by Sirius Red staining; assay type: functional, organism-based; conditions: Liver, time 10.0 day
[6] = target: Tyrosine-protein kinase ABL1 (Homo sapiens) (UniProt P00519); assay: Inhibition of ABL1 (unknown origin) assessed as remaining activity at 1 uM by Kinome scan method relative to control
Sequence of Tyrosine-protein kinase ABL1 (Homo sapiens) (P00519 whole entry): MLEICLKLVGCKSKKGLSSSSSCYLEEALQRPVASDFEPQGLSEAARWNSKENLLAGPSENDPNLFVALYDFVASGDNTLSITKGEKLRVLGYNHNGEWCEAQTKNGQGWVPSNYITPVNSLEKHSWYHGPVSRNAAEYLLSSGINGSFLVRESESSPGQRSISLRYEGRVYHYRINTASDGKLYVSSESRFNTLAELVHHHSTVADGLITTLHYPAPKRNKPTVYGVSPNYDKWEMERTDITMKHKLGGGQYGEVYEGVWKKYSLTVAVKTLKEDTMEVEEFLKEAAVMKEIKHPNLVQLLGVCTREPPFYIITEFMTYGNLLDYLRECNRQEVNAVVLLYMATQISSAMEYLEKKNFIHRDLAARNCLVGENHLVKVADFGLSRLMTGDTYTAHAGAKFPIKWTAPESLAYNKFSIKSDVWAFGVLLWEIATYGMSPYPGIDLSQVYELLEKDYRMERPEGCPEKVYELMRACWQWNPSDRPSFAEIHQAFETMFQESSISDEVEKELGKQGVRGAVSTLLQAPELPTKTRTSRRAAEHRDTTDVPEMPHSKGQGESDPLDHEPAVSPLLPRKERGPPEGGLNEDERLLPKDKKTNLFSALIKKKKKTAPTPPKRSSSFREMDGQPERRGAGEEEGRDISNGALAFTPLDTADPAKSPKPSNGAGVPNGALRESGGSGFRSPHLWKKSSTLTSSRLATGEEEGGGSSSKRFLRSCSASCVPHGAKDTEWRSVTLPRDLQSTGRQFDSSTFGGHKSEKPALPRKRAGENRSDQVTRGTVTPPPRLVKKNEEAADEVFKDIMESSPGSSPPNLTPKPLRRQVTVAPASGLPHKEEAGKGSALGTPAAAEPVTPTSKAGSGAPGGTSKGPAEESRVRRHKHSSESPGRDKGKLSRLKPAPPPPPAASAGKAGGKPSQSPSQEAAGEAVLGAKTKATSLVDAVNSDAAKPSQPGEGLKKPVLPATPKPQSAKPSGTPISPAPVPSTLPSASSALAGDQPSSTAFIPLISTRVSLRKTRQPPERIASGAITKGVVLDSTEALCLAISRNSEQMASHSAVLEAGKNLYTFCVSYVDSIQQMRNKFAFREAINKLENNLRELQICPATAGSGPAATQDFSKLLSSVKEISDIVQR
Summary of the method: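 Active-site-dependent competition-binding (KINOMEscan) panel of 468 kinases, test compound at 1 μM (from a 10 mM DMSO stock). Read-out is ctrl% = (test signal − positive control signal)/(negative control signal − positive control signal) × 100. DMSO is the negative control (100%) and a control compound is the positive control (0%). Lower ctrl% means tighter binding.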

[7] = target: Serine/threonine-protein kinase PknB (Mycobacterium tuberculosis) (UniProt P9WI81); assay: Inhibition of Mycobacterium tuberculosis PknB assessed as remaining activity at 1 uM by Kinome scan method relative to control
Sequence of Serine/threonine-protein kinase PknB (Mycobacterium tuberculosis) (P9WI81 whole entry): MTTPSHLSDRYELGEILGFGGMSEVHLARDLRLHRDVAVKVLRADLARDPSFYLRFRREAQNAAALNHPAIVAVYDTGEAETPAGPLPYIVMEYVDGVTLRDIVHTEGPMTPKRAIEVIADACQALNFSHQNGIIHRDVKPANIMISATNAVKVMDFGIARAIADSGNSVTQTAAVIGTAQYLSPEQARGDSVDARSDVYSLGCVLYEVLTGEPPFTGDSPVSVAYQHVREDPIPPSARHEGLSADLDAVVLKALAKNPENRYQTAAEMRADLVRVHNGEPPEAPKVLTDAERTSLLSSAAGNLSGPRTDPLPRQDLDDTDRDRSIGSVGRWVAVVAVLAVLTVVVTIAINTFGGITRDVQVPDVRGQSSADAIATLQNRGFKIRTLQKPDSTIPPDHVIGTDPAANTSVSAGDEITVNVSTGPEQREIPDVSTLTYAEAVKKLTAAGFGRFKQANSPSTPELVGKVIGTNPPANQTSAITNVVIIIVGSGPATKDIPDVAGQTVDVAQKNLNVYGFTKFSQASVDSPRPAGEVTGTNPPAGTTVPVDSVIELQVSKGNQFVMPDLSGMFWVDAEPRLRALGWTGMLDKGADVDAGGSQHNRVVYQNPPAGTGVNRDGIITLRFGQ
Summary of the method: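 KINOMEscan active-site competition binding assay at 1 μM against 468 kinases. Ctrl% = (test − positive control)/(negative control DMSO − positive control) × 100; lower values mean tighter binding.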

[8] = test system: Mus musculus; assay: Protection against APAP induced liver injury in mouse assessed as continual expansion of centrilobular necrotic lesions at 1 mg/kg, ip administered at 1.5 hrs by H&E staining; assay type: functional, organism-based
[9] = test system: Receptor-type tyrosine-protein kinase FLT3 (Homo sapiens), P36888 [UNDEFINED MUTATION]; assay: Inhibition of FLT3 […]/F691L mutant (unknown origin) assessed as remaining activity at 1 uM by Kinome scan method relative to control
[10] = target: T1, Serine/threonine-protein kinase 3 (Homo sapiens, UniProt Q13188); assay: Inhibition of MST2 (unknown origin) in presence of ATP by enzymatic assay
T1 sequence (Q13188 whole entry): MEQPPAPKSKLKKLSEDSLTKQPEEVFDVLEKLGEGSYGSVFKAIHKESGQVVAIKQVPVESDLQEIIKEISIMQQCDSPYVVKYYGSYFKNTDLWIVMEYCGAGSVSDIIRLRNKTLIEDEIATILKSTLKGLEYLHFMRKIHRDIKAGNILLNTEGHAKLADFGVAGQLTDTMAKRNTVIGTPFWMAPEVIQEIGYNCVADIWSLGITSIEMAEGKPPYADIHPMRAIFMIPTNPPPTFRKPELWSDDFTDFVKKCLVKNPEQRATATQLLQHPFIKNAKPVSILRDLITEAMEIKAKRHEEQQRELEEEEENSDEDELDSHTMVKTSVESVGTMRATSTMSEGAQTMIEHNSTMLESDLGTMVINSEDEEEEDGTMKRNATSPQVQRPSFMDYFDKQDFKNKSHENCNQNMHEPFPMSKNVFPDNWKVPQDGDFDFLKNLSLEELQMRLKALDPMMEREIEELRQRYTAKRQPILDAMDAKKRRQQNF

[11] = MRT (0 to infinity) in male Sprague-Dawley rat at 5 mg/kg, iv measured for 24 hrs by LC-MS/MS analysis; assay type: ADME, organism-based; conditions: in vivo
[12] = target: T2, Serine/threonine-protein kinase 4 (Homo sapiens, UniProt Q13043); assay: Binding affinity to MST1 (unknown origin) assessed as dissociation constant
T2 sequence (Q13043 whole entry): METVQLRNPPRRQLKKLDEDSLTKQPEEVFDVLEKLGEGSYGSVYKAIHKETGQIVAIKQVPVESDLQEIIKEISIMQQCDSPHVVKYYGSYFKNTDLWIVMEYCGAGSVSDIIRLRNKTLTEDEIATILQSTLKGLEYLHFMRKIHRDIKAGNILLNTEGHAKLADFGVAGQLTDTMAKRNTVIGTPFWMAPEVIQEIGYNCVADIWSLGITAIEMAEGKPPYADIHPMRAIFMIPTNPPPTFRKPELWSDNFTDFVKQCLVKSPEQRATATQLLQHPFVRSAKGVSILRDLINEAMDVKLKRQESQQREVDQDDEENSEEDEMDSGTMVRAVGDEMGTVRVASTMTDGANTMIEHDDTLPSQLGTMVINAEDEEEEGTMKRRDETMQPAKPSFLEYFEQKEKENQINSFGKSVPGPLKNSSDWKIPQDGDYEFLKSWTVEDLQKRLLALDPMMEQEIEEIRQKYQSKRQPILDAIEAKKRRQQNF

[13] = target: STE20/SPS1-related proline-alanine-rich protein kinase (Homo sapiens) (UniProt Q9UEW8); assay: Inhibition of STK39 (unknown origin) assessed as remaining activity at 1 uM by Kinome scan method relative to control
[14] = target: Dual specificity mitogen-activated protein kinase kinase 5 (Homo sapiens) (UniProt Q13163); assay: Inhibition of MEK5 (unknown origin) assessed as remaining activity at 1 uM by Kinome scan method relative to control
Sequence of Dual specificity mitogen-activated protein kinase kinase 5 (Homo sapiens) (Q13163 whole entry): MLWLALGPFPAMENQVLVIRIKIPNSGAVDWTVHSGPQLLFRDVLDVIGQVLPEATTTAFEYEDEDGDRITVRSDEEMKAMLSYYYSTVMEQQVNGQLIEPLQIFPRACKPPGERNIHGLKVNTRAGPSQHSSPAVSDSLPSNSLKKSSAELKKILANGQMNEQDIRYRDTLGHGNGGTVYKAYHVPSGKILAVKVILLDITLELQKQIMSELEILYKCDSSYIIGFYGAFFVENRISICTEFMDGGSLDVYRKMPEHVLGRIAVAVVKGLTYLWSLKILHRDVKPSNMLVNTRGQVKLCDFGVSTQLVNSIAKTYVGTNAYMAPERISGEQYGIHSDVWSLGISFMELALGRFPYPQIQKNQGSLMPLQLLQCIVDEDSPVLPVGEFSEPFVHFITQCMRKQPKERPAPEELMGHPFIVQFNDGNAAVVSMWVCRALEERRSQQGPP

[15] = test system: HepG2; assay: Inhibition of Flag-tagged MST1 Y101F/D109A mutant (unknown origin) in human HepG2 cells assessed as MOB1 phosphorylation level at 0.3 to 10 uM by immunoblot analysis; assay type: cell-based; conditions: dose 0.3-10 µM
[16] = target: Protein kinase C delta type (Homo sapiens) (UniProt Q05655); assay: Inhibition of PRKCD (unknown origin) assessed as remaining activity at 1 uM by Kinome scan method relative to control
Sequence of Protein kinase C delta type (Homo sapiens) (Q05655 whole entry, looked up): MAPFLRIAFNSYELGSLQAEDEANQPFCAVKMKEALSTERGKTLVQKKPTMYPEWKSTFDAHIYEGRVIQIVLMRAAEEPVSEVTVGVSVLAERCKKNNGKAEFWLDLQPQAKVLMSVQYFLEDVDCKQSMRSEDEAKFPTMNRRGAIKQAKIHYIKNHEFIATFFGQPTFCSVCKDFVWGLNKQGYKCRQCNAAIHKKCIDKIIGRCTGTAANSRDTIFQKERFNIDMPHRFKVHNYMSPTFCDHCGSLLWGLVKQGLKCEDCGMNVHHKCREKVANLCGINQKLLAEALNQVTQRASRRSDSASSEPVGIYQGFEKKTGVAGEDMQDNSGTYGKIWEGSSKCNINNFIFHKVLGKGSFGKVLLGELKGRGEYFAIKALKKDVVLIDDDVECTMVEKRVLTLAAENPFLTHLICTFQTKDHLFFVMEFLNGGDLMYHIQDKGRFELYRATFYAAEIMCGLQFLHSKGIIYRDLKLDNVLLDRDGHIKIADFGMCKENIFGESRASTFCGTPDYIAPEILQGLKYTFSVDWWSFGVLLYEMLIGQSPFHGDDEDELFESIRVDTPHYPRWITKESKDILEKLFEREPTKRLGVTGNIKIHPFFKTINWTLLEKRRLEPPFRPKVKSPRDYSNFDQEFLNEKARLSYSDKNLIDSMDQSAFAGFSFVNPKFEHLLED

[17] = target: Testis-specific serine/threonine-protein kinase 1 (Homo sapiens) (UniProt Q9BXA7); assay: Inhibition of TSSK1B (unknown origin) assessed as remaining activity at 1 uM by Kinome scan method relative to control
Sequence of Testis-specific serine/threonine-protein kinase 1 (Homo sapiens) (Q9BXA7 whole entry): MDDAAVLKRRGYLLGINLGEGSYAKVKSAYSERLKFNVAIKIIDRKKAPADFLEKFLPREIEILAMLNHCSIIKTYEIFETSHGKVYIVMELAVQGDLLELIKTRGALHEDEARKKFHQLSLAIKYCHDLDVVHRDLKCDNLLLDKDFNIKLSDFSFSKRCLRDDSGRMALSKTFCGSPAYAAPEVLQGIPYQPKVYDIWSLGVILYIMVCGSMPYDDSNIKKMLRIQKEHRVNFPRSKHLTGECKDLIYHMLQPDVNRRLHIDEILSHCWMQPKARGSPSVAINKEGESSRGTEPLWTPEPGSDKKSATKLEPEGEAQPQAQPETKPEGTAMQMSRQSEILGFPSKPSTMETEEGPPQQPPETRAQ

[18] = target: Serine/threonine-protein kinase PLK3 (Homo sapiens) (UniProt Q9H4B4); assay: Inhibition of PLK3 (unknown origin) assessed as remaining activity at 1 uM by Kinome scan method relative to control
Sequence of Serine/threonine-protein kinase PLK3 (Homo sapiens) (Q9H4B4 whole entry, looked up): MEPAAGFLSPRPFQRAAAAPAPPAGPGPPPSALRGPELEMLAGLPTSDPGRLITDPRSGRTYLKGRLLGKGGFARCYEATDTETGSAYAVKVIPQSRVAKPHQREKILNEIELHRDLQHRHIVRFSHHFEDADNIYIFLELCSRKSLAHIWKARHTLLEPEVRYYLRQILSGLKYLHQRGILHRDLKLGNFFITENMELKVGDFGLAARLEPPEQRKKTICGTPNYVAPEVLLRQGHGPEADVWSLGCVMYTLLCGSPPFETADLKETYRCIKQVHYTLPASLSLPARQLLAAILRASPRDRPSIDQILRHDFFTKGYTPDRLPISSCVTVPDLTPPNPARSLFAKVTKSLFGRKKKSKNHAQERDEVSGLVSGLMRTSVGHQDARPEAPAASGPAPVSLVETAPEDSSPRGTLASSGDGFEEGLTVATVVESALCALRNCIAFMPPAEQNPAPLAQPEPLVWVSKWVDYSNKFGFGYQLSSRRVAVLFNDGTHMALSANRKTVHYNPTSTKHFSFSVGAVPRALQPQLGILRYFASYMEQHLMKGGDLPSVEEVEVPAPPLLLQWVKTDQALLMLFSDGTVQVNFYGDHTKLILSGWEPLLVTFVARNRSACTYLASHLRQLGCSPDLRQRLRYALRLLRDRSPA

[19] = target: Phosphatidylinositol 4-phosphate 5-kinase type-1 gamma (Homo sapiens, UniProt O60331); assay: Binding affinity to PIP5K1C (unknown origin) assessed as dissociation constant

Sequence of LIM domain kinase 1 (Homo sapiens) (P53667 whole entry, looked up, the tested form may be a part): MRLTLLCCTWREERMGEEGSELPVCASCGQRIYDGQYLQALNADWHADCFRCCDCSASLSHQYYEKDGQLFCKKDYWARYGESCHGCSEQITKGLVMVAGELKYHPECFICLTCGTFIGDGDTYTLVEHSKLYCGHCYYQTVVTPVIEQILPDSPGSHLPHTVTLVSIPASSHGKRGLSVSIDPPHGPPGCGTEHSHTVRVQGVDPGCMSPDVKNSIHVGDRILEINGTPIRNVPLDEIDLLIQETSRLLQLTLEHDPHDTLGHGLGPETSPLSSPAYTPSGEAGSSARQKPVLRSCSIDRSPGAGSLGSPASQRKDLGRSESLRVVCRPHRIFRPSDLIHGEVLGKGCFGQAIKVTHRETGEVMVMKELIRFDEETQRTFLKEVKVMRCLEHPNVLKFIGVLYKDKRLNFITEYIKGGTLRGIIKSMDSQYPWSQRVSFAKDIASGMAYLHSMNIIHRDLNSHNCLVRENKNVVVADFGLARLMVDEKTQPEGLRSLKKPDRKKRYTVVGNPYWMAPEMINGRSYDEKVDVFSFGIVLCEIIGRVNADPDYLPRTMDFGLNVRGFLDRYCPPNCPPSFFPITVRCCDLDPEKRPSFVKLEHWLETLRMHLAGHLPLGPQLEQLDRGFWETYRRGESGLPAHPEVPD

SMILES: CN1C(=O)c2sccc2N(C)c2nc(Nc3ccc(S(N)(=O)=O)cc3)ncc21
- Activity [1]: 96%
- Activity [2]: Active
- Activity [3]: 45%
- Activity [4]: 100%
- Activity [5]: Active
- Activity [6]: 21%
- Activity [7]: 89%
- Activity [8]: Active
- Activity [9]: 26%
- IC50 [10]: 18.2 nM
- MRT inf [11]: 1.36 h
- Kd [12]: 17 nM
- Activity [13]: 86%
- Activity [14]: 79%
- inhibition [15]: Active
- Activity [16]: 94%
- Activity [17]: 100%
- Activity [18]: 99%
- Kd [19]: 77 nM
